From article PMC10655810 (Journal of Agricultural and Food Chemistry, 2023)
One block for each compound: values may come before it.

Key:
pepsin = pepsin (Sus scrofa, UniProt P00791); test: biochemical; design: species or system porcine; settings: for Proteolytic activity of pepsin (residual activity): pH 2.5
RmuAP1CD = test: Effects of chemicals; format: biochemical, Rhodotorula mucilaginosa; settings: same test as Table 1; preincubation 37 °C, 3 h; BSA, pH 2.5
Summary of the method: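 Residual activity was then measured with 10 μg enzyme and 5 mg BSA per 1 mL at pH 2.5 for 1–1.5 h. The reaction was stopped with cold TCA (10% w/v final), centrifuged, and supernatant A280 read. Triplicate.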

BSA = settings: cited from earlier work
[1] = BSA denatured by 10 min preincubation at pH 0.8

Chain of pepsin (P00791 60-385): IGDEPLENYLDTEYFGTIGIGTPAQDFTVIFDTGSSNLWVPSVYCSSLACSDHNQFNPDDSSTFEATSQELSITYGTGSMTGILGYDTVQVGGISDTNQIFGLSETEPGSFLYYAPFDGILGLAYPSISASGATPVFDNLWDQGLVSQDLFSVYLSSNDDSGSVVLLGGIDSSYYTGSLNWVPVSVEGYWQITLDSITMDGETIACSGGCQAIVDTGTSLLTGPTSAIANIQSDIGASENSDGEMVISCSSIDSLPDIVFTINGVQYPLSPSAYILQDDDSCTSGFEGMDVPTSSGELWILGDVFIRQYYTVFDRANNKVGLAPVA

Proteolytic activity of pepsin (residual activity) (pepsin): 30 ± 4.0% | Effect on the proteolytic activity of RmuAP1CD (in words) (RmuAP1CD): moderately inhibited
Compound: CCCCCCCCCCCCOS(=O)(=O)[O-].[Na+] [SDS, sodium dodecyl sulfate]

Proteolytic activity of pepsin (residual activity) (pepsin): 90 ± 1.0% | Effect on the proteolytic activity of RmuAP1CD (in words) (RmuAP1CD): did not influence the peptidase activity
Compound: OCCS [β-ME, β-mercaptoethanol]

Effect on the proteolytic activity of RmuAP1CD (in words) (RmuAP1CD): moderately inhibited
Compound: Triton X-100

Effect on the proteolytic activity of RmuAP1CD (in words) (RmuAP1CD): drastically inhibited
Compound: pepstatin A

The remaining lines, values behind:

Compound: O=C(O)CN(CCN(CC(=O)O)CC(=O)O)CC(=O)O [EDTA, ethylenediaminetetraacetic acid]
remaining activity at 5000 µM (pepsin; pH 2.5, read-out: Proteolytic activity of pepsin (residual activity)): 95 ± 2.5% | Effect on the proteolytic activity of RmuAP1CD (in words) (RmuAP1CD): unaffected

Compound: O=S(=O)(F)Cc1ccccc1 [PMSF, phenylmethylsulfonyl fluoride]
Effect on the proteolytic activity of RmuAP1CD (in words) (RmuAP1CD): unaffected

Compound: pepsin
Activity of pepsin on HCl-denatured BSA at pH 4.5 (BSA; [1]): 65% | pH of peak activity of pepsin on HCl-denatured BSA (BSA; [1]): 3.0 | Optimum pH of pepsin for BSA (BSA; native BSA, pH 1.0 to 5.5): about 1.7 | Activity of pepsin on BSA at pH 4.0, of its peak value (BSA; native BSA): 10%
